Data set [1] in a line: Half life in human plasma. It counts as ADME. In short, it runs like this:
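Compound ([…]) incubated in 1 mL fresh human plasma at 37 °C against a buffer reference; hydrolysis followed by change in absorption at 325 nm (ϵ 1.55). Initial concentration about 2 × 10^-4 M; apparent first-order kinetics, with the pseudo-first-order rate constant given by k = 0.693/t1/2.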

The subject of data set [2] is L1210. Kind of data set: Inhibition of L1210 lymphoid leukemia cells 24 hr after administration (length of preincubation=0 hr). Format: functional, cell-based. The following applies: Mus musculus. Summed up: (§1)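 L1210 cells (2×10^4/well) exposed continuously to serially diluted compound in Fischer's medium with 10% horse serum for up to 72 h. Viable cells were counted by Trypan blue exclusion at 24, 48 and 72 h. IC50 is the concentration giving 50% growth inhibition, estimated from response curves of three separate experiments.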

The subject of data set [3] is L1210. In words: Inhibition of L1210 lymphoid leukemia cells 48 hr after administration (length of preincubation=0 hr). Format: functional, cell-based. As to conditions: Mus musculus. Summed up:
as §1

Data set [4] concerns L1210. In words: Inhibition of L1210 lymphoid leukemia cells 72 hr after administration (length of preincubation=0 hr). It counts as functional, cell-based. As to conditions: Mus musculus. Summed up: as §1

The structures appear in SMILES notation.

A word on the half-life: it is how long it takes for the measured level to halve. Broadly, the IC50 is the point on the concentration scale where inhibition reaches its midpoint. The low end stands for greater potency in that assay, the high end for weaker potency in that assay. `CC(C)C[C@H](NC(=O)[C@H](N)C(C)C)C(=O)N[C@@H](CCCCN)C(=O)N(C)c1ccn([C@@H]2O[C@H](CO)[C@@H](O)[C@@H]2O)c(=O)n1.N=C(N)c1ccc(CS(=O)(=O)F)cc1` gave a half-life in data set [1] of 5.5 h. The IC50 turned out to be 1000 nM in data set [2], 5 nM in data set [3] and 10 nM in data set [4].
Turning to `Nc1ccn([C@@H]2O[C@H](CO)[C@@H](O)[C@@H]2O)c(=O)n1` [CYTARABINE], the IC50 in data set [2] is 100 nM; in data set [3], 10 nM; in data set [4], 10 nM.

For the origin of these results see ChEMBL document CHEMBL1126194, “Synthesis and functional evaluation of a peptide derivative of 1-beta-D-arabinofuranosylcytosine” (J Med Chem, 1992).
